Assay [1] deals with Monocyte. As to the kind of experiment: Inhibition of TNFalpha expression in LPS-stimulated human monocytes treated 30 mins before LPS challenge measured after 14 hrs by ELISA. It counts as functional, cell-based. The essentials: (§1)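 Human PBMC at 4 × 10^6/mL in DMEM with 30% FCS, glutamine and pen/strep were allowed to adhere for 2 h at 37 °C and 5% CO2. Nonadherent lymphocytes were washed off. Adherent monocytes were preincubated 30 min with graded compound concentrations, then stimulated with LPS. After 14 h, supernatants were assayed by ELISA. Values are percent of compound-free cultures, as means ± SE from three donors.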

The test system of assay [2] is Monocyte. Briefly: Inhibition of IL10 expression in LPS-stimulated human monocytes treated 30 mins before LPS challenge measured after 14 hrs by ELISA. It counts as functional, cell-based. The method, boiled down: as §1
For assay [3], the system named is Monocyte. Briefly: Inhibition of MIP1alpha expression in LPS-stimulated human monocytes treated 30 mins before LPS challenge measured after 14 hrs by ELISA. Type of assay: functional, cell-based. The method, boiled down: as §1
The subject of assay [4] is Monocyte. As to the kind of experiment: Inhibition of IL1-beta expression in LPS-stimulated human monocytes at 100 uM treated 30 mins before LPS challenge measured after 14 hrs by ELISA. It counts as functional. The method, boiled down: (§2)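 Monocyte cultures were held 14 h in medium alone, with 20 ng/mL LPS alone, or with LPS plus 100 µM compound. IBMX served as reference. TNFα, IL-6, IL-8, IL-10 and MIP-1α were measured in supernatants by ELISA, and IL-1β in cell lysates made with 1% NP40 in PBS. Significance versus LPS alone was set at p < 0.05.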
On the technique in general: In an ELISA, binding on a coated surface is turned into a signal by an enzyme label.

Assay [5] relates to Monocyte. As to the kind of experiment: Inhibition of IL6 expression in LPS-stimulated human monocytes at 100 uM treated 30 mins before LPS challenge measured after 14 hrs by ELISA. It counts as functional. The method, boiled down: as §2
In assay [6] the test system is Monocyte. Briefly: Inhibition of IL8 expression in LPS-stimulated human monocytes at 100 uM treated 30 mins before LPS challenge measured after 14 hrs by ELISA. Type of assay: functional. The method, boiled down:
as §2

Assay [7] has as its system Monocyte. Briefly: Inhibition of TNFalpha mRNA expression in LPS-stimulated human monocytes treated 30 mins before LPS challenge measured after 90 mins by RT-PCR. Type of assay: functional, cell-based. The essentials:
(§3)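 Elutriated monocytes at 5 × 10^6/mL in complete medium were preincubated 30 min at 37 °C with graded compound concentrations. They were then stimulated with 20 ng/mL LPS for 90 min. Total RNA was isolated with RNAzol. TNFα and IL-1β mRNA were measured by RT-PCR with [α-32P]dCTP, relative to GAPDH.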

Assay [8] has as its system Monocyte. Briefly: Inhibition of IL1-beta mRNA expression in LPS-stimulated human monocytes treated 30 mins before LPS challenge measured after 90 mins by RT-PCR. It counts as functional, cell-based. The method, boiled down:
as §3

Assay [9] concerns the target T1, Phosphodiesterase 4 (Homo sapiens) (UniProt P27815+Q08499+Q07343+Q08493). As to the kind of experiment: Inhibition of PDE4 in human U937 cells assessed as inhibition of cAMP hydrolysis at 2 uM by SPA. Type of assay: cell-based. Particulars: U-937. The essentials: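 PDE, mostly type IV by isoform-inhibitor sensitivity, was semipurified from U937 cells. cAMP hydrolysis was measured by scintillation proximity assay across graded compound concentrations. Rates were expressed as percent of flavonoid-free control, and the concentration giving 50% inhibition was reported.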

Assay [10] concerns the target T1, Phosphodiesterase 4 (Homo sapiens). Briefly: Inhibition of PDE4 in human monocytes assessed as elevation of cytosolic cAMP level at 100 uM treated for 30 mins assessed per 10^7 cells by EIA. It counts as cell-based. The essentials: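 Elutriated human monocytes at 5 × 10^6/mL in complete medium (30% FCS) were precultured 2 h at 37 °C and 5% CO2. They were then exposed for 30 min to 100 µM flavone or 200 µM IBMX. Cells were lysed in cold 10 mM HEPES pH 7.6 with 1% NP40. cAMP was isolated on SAX columns, eluted with methanol/0.01 M HCl, dried, and quantified by EIA as pmol/10^7 cells.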
(In general: cAMP levels reflect the balance of adenylyl cyclase and phosphodiesterase activity.)

For assay [11], the system named is Monocyte. Briefly: Inhibition of TNFalpha expression in LPS-stimulated human monocytes at 100 uM treated 30 mins before LPS challenge measured after 14 hrs by ELISA. Type of assay: functional. The method, boiled down:
as §2

For assay [12], the system named is Monocyte. Briefly: Inhibition of IL10 expression in LPS-stimulated human monocytes at 100 uM treated 30 mins before LPS challenge measured after 14 hrs by ELISA. Type of assay: functional. The method, boiled down: as §2
The subject of assay [13] is Monocyte. Briefly: Inhibition of MIP1alpha expression in LPS-stimulated human monocytes at 100 uM treated 30 mins before LPS challenge measured after 14 hrs by ELISA. Type of assay: functional. The essentials:
as §2

Assay [14] relates to Monocyte. As to the kind of experiment: Increase in IL6 expression in LPS-stimulated human monocytes at 100 uM treated 30 mins before LPS challenge measured after 14 hrs by ELISA. It counts as functional. The essentials:
as §2

Calls of active or inactive are those of the source. No cut-off for these calls is given here.

By IC50 is commonly meant the concentration that gives 50% inhibition. Usually inhibition stands for the relative decrease from the control value, in per cent. In the case of `COc1ccc(-c2oc3c(OC)c(OC)c(OC)c(OC)c3c(=O)c2OC)cc1OC` [3,5,6,7,8,3',4'-HEPTAMETHOXYFLAVONE], the values for the IC50 in the assay on Monocyte [1], in the assay with Monocyte [2] and with Monocyte [3] were 5 µM, 12.3 µM and 7.3 µM, respectively. Besides, the result with Monocyte [4], in the assay with Monocyte [5], in the assay on Monocyte [6] and in the assay on Monocyte [8] was inactive. Further, the Activity in the assay with Monocyte [4] (record 2) was 62.9 ng/mL; in the assay with Monocyte [5] (record 2), 90 ng/mL; in the assay with Monocyte [6] (record 2) it was 307 ng/mL; in assay [10], 5.7 pmol; in the assay with Monocyte [11], 9.7 ng/mL; in the assay on Monocyte [12], 0.269 ng/mL. Besides, the Activity in the assay on Monocyte [13] came out at 49.2 ng/mL; in the assay on Monocyte [14] it was 30%. In addition, the outcome with Monocyte [7] was Active. In assay [9], the inhibition came to 50%.
